The values below come from ChEMBL document CHEMBL2086321, “Modulation of thermo-transient receptor potential (thermo-TRP) channels by thymol-based compounds” (Bioorg Med Chem Lett, 2012).

What all share (assay type): cell-based
Experiment [1] deals with Transient receptor potential cation channel subfamily A member 1 (Rattus norvegicus) (UniProt Q6RI86). Briefly: Activation of rat TRPA1 expressed in HEK293 cells assessed as stimulation of intracellular Ca2+ levels relative to 100 uM allyl isothiocyanate. The procedure, abridged:
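Efficacy on stably transfected rat TRPA1-HEK293 cells is the intracellular Ca2+ rise expressed as percent of the allyl isothiocyanate response. Means ± SEM, N = 3.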

The target in experiment [2] is T1, Transient receptor potential cation channel subfamily A member 1 (Rattus norvegicus, UniProt Q6RI86). Briefly: Activation of rat TRPA1 expressed in HEK293 cells assessed as stimulation of intracellular Ca2+ levels. The procedure, abridged: (§1)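 HEK293 cells stably transfected with rat TRPA1, rat TRPM8 or rat TRPV3 cDNA. Compounds were applied and the rise in intracellular Ca2+ was recorded.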
T1 sequence (Q6RI86 whole entry): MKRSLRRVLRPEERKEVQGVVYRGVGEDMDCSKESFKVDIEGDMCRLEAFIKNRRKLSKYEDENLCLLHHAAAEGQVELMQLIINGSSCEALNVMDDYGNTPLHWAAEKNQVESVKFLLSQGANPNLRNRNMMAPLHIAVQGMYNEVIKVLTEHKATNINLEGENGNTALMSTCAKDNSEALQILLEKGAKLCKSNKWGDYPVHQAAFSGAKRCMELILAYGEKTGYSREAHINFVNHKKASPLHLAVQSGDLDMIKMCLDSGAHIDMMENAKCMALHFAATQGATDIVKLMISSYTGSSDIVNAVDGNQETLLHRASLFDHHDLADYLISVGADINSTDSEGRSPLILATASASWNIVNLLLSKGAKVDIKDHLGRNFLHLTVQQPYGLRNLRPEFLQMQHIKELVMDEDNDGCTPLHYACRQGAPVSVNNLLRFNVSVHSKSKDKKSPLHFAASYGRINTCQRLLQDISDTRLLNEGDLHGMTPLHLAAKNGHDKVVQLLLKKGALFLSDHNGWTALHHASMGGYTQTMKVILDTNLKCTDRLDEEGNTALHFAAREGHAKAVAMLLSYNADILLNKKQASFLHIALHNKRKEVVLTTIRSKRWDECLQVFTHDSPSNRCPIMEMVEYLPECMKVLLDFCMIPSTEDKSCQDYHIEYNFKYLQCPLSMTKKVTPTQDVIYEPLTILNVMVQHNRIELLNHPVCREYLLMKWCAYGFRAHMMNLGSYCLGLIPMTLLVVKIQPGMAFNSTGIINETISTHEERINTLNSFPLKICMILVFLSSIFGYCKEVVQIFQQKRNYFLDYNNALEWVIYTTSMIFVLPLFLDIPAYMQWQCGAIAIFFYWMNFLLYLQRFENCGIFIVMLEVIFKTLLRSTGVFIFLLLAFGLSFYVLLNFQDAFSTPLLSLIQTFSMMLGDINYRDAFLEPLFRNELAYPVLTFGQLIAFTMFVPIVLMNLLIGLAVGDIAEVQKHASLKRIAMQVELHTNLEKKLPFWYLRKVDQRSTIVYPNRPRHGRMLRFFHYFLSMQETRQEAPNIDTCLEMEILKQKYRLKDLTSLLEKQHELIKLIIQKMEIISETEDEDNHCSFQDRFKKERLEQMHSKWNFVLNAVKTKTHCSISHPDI

Experiment [3] deals with T1, Transient receptor potential cation channel subfamily A member 1. The experiment can be described thus: Inhibition of rat TRPA1 expressed in HEK293 cells assessed as reduction in 100 uM allyl isothiocyanate-stimulated increase in intracellular Ca2+ levels. Summed up:
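Rat TRPA1-HEK293 stable cells were preincubated 5 min with compound, then incubation continued with allyl isothiocyanate.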

In experiment [4] the target is Transient receptor potential cation channel subfamily M member 8 (Rattus norvegicus) (UniProt Q8R455). The experiment can be described thus: Activation of rat TRPM8 expressed in HEK293 cells assessed as stimulation of intracellular Ca2+ levels relative to 4 uM ionomycin. The procedure, abridged:
(§2)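 Efficacy on HEK293 cells stably expressing rat TRPM8 or rat TRPV3 is the intracellular Ca2+ elevation expressed as percent of the ionomycin response.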

Experiment [5] addresses T2, Transient receptor potential cation channel subfamily M member 8 (Rattus norvegicus, UniProt Q8R455). Briefly: Activation of rat TRPM8 expressed in HEK293 cells assessed as stimulation of intracellular Ca2+ levels. Summed up:
as §1

Experiment [6] concerns the target T2, Transient receptor potential cation channel subfamily M member 8. Briefly: Inhibition of rat TRPM8 expressed in HEK293 cells assessed as reduction in […] icilin-stimulated increase in intracellular Ca2+ levels.
The target is the same in experiment [7]. The experiment can be described thus: Inhibition of rat TRPM8 expressed in HEK293 cells assessed as reduction in 20 uM menthol-stimulated increase in intracellular Ca2+ levels. Summed up:
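IC50 on rat TRPM8 stably expressed in HEK293 cells, measured as inhibition of the intracellular Ca2+ response to icilin or menthol. Means ± SEM, N = 3.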

Experiment [8] concerns HEK293. Briefly: Activation of rat TRPV3 expressed in HEK293 cells assessed as stimulation of intracellular Ca2+ levels relative to 4 uM ionomycin. Summed up:
as §2

A short description of experiment [9]: Activation of rat TRPV3 expressed in HEK293 cells assessed as stimulation of intracellular Ca2+ levels. Summed up: as §1
Experiment [10] in a line: Inhibition of rat TRPV3 expressed in HEK293 cells assessed as reduction in 100 uM thymol-stimulated increase in intracellular Ca2+ levels.

T2 sequence (Q8R455 whole entry): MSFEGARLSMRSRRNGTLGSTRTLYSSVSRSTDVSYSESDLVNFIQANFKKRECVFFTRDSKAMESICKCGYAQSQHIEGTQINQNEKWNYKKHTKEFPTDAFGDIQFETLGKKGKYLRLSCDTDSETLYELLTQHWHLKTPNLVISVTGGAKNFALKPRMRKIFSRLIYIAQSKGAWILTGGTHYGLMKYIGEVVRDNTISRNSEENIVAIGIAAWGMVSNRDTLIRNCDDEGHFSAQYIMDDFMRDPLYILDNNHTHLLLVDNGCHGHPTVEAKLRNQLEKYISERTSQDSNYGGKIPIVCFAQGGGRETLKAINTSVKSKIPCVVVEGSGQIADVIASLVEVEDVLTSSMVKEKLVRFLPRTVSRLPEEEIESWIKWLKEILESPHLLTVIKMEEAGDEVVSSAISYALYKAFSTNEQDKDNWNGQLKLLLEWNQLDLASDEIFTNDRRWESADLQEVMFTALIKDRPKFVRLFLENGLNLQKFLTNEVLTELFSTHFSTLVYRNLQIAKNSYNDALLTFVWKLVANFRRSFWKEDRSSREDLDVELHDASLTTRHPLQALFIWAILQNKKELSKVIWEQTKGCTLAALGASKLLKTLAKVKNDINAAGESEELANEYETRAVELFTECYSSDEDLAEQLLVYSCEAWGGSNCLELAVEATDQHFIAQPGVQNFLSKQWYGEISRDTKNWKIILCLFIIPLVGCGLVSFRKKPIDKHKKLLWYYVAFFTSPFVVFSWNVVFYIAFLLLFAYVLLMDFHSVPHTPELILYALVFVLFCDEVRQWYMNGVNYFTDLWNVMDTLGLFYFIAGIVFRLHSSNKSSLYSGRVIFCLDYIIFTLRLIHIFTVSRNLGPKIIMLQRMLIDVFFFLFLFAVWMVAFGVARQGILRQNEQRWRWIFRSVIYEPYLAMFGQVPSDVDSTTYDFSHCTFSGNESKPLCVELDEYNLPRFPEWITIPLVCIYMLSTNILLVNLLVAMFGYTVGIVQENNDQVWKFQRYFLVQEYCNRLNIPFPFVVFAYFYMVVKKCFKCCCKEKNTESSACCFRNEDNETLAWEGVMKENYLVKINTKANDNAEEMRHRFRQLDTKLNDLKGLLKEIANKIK
Transient receptor potential cation channel subfamily M member 8 (Rattus norvegicus), sequence (Q8R455 whole entry, looked up): as the sequence (Q8R455 whole entry) above
Transient receptor potential cation channel subfamily A member 1 (Rattus norvegicus), sequence (Q6RI86 whole entry): as the sequence (Q6RI86 whole entry) above

Regarding `Cc1ccc(C(C)C)c(NC(=O)c2ccc(C(C)(C)C)cc2)c1`, the Efficacy was found to be 204% in experiment [1], 24.5% in experiment [4] and 34.8% in experiment [8]. Further, the EC50 came to 6.4 µM in experiment [2], 440 nM in experiment [5] and 10.6 µM in [9]. For the same compound, the IC50 in experiment [3] worked out at 8.8 µM; in experiment [6], 1000 nM; in [7] it was 1000 nM; in experiment [10] it was 6.2 µM.
